Published values collected from several papers.
Lines come from different studies, so protocols differ. ≈ marks a conversion by molar mass, not a printed value.
Method: broth dilution

SMILES | organism | assay | test system | setting | measurement | result
C/C(=N\CCNCC/N=C(\C)c1c(O)c2ccccc2oc1=O)c1c(O)c2ccccc2oc1=O | Aspergillus niger | microbial growth | – | 48 h | MIC | 62.5 µg/mL (≈ 131 µM)
C[C@@H]1O[C@@H](OC[C@H]2O[C@@H](Oc3c(-c4ccc(O)c(O)c4)oc4cc(O)cc(O)c4c3=O)[C@H](O)[C@@H](O)[C@@H]2O)[C@H](O)[C@H](O)[C@H]1O | Streptococcus sobrinus | microbial growth | – | 24 h | MIC | 200 µg/mL (≈ 328 µM)
Cc1ccc(NC(=O)c2ccc(COC(Cn3ccnc3)c3ccc(Cl)cc3Cl)cc2)cc1 (centres unmarked) | Lodderomyces parapsilosis | microbial growth | – | – | MIC80 | 0.06 µg/mL (≈ 0.125 µM)
O=c1oc2c(O)c(O)cc3c(=O)oc4c(O)c(O)cc1c4c23 | Streptococcus sobrinus | microbial growth | – | 24 h | MIC | 100 µg/mL (≈ 331 µM)
O=C(Nc1ccccc1)c1ccc(COC(Cn2ccnc2)c2ccc(Cl)cc2Cl)cc1 (centres unmarked) | Lodderomyces parapsilosis | microbial growth | – | – | MIC80 | 0.125 µg/mL (≈ 0.268 µM)
O=C1OC[C@H]2OC(O)[C@H](O)[C@@H](O)[C@@H]2OC(=O)c2cc(O)c(O)c(O)c2-c2c(O)c(O)c3oc(=O)c4c(c(O)c(O)c5oc(=O)c2c3c54)-c2c1cc(O)c(O)c2O (mixture of isomers) | Streptococcus sobrinus | microbial killing | – | – | MBC | 200 µg/mL
C/C(=N\NC(=O)/N=C(\C)c1c(O)c2ccccc2oc1=O)c1c(O)c2ccccc2oc1=O | Aspergillus niger | microbial growth | – | 48 h | MIC | 125 µg/mL (≈ 279 µM)
COc1ccc(NC(=O)c2ccc(COC(Cn3ccnc3)c3ccc(Cl)cc3Cl)cc2)cc1 (centres unmarked) | Lodderomyces parapsilosis | microbial growth | – | – | MIC80 | 0.125 µg/mL (≈ 0.252 µM)
Cc1ccc(C(C)C)c(OC2=C(Cl)C(=O)c3ccccc3C2=O)c1 | Aspergillus niger | microbial growth | – | – | MIC | 10 µg/mL (≈ 29.3 µM)
O=C(Nc1ccc(F)cc1)c1ccc(COC(Cn2ccnc2)c2ccc(Cl)cc2Cl)cc1 (centres unmarked) | Lodderomyces parapsilosis | microbial growth | – | – | MIC80 | 0.125 µg/mL (≈ 0.258 µM)
CO/N=C(\C(=O)N[C@@H]1C(=O)N2C(C(=O)O)=C(CSc3nc(=O)c(=O)[nH]n3C)CS[C@H]12)c1csc(N)n1 | Neisseria gonorrhoeae | microbial growth | ATCC49226 | – | MIC | 0.008 µg/mL (≈ 0.0144 µM)
CC(=O)N1CCN(c2ccc(OCC3COC(Cn4ccnc4)(c4ccc(Cl)cc4Cl)O3)cc2)CC1 (centres unmarked) | Aspergillus niger | microbial growth | – | 48 h | MIC | 7.8 µg/mL (≈ 14.7 µM)
O=C(O[C@@H]1O[C@@H]2COC(=O)c3cc(O)c(O)c(O)c3-c3c(cc(O)c(O)c3O)C(=O)O[C@H]([C@H]1O)[C@@H]2O)c1cc(O)c(O)c(O)c1 | Streptococcus sobrinus | microbial growth | – | 24 h | MIC | 200 µg/mL (≈ 315 µM)
C/C(=N\CCNCCNCC/N=C(\C)c1c(O)c2ccccc2oc1=O)c1c(O)c2ccccc2oc1=O | Aspergillus niger | microbial growth | – | 48 h | MIC | 31.2 µg/mL (≈ 60.3 µM)
Oc1cc(O)c2c(c1)O[C@H](c1cc(O)c(O)c(O)c1)[C@@H](O)C2 | Streptococcus sobrinus | microbial killing | – | – | MBC | 400 µg/mL (≈ 1310 µM)
O=C(Nc1cccc(F)c1)c1ccc(COC(Cn2ccnc2)c2ccc(Cl)cc2Cl)cc1 (centres unmarked) | Lodderomyces parapsilosis | microbial growth | – | – | MIC80 | 0.125 µg/mL (≈ 0.258 µM)
C/C(=N\C1CCCCC1/N=C(\C)c1c(O)c2ccccc2oc1=O)c1c(O)c2ccccc2oc1=O (centres unmarked) | Aspergillus niger | microbial growth | – | 48 h | MIC | 15.6 µg/mL (≈ 32.1 µM)
O=C1O[C@H]2[C@@H]3OC(=O)c4cc(O)c(O)c(O)c4-c4c(O)c(O)c5oc(=O)c6c(c(O)c(O)c7oc(=O)c4c5c76)-c4c(cc(O)c(O)c4O)C(=O)OC[C@H]3OC(O)[C@@H]2OC(=O)c2cc(O)c(O)c(O)c2-c2c1cc(O)c(O)c2O (mixture of isomers) | Streptococcus sobrinus | microbial growth | – | 24 h | MIC | 100 µg/mL
Clc1ccc(COC(Cn2ccnc2)c2ccc(Cl)cc2Cl)c(Cl)c1 (centres unmarked) | Lodderomyces parapsilosis | microbial growth | – | – | MIC80 | 0.06 µg/mL (≈ 0.144 µM)
OC(Cn1cncn1)(Cn1cncn1)c1ccc(F)cc1F | Aspergillus niger | microbial growth | – | – | MIC | 10 µg/mL (≈ 32.7 µM)
